From ChEMBL document CHEMBL4680186, “New azole antifungals with a fused triazinone scaffold” (Eur J Med Chem, 2020)
The source made the active and inactive calls. The rule behind the calls is not given here.

What was measured:
[1] = system: Rhizopus arrhizus; assay: Antifungal activity against Rhizopus oryzae RHPOR1 assessed as reduction in microbial growth after 24 hrs by broth microdilution method; type: functional
Method in brief: (§1)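 CLSI M38 broth microdilution in RPMI 1640 buffered to pH 7.0 with MOPS. Drugs were diluted in DMSO then medium; final range 0.032-16 mg/L. Conidia or sporangiospores came from 7-day potato dextrose agar cultures; diluted (2×) inocula were 0.9×10^4–4.7×10^4 CFU/mL. Incubation at 35 °C, read at 48 h except Zygomycetes at 24 h. MIC read visually as lowest concentration preventing 100% growth; duplicate.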

[2] = system: Rhizopus arrhizus; assay: Antifungal activity against Rhizopus oryzae RHPOR2 assessed as reduction in microbial growth after 24 hrs by broth microdilution method; type: functional; method in brief: as §1
[3] = system: Mucor circinelloides; assay: Antifungal activity against Mucor circinelloides MURI1 assessed as reduction in microbial growth after 24 hrs by broth microdilution method; type: functional; method in brief: as §1
[4] = system: Fusarium sp.; assay: Antifungal activity against Fusarium sp. assessed as reduction in microbial growth […] by broth microdilution method; type: functional
[5] = system: Scedosporium apiospermum; assay: Antifungal activity against Scedosporium apiospermum SCAP1 assessed as reduction in microbial growth […] by broth microdilution method; type: functional
[6] = system: Candida albicans; assay: Inhibition of sterol biosynthesis in Candida albicans CAAL93 assessed as ergosterol level at 10 ng/ml after 18 hrs by GC-MS analysis (reference value: 89.7%); type: functional; design: scale not given: the % may be the effect or the level left
Method in brief: (§2)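 C. albicans CAAL93 blastospores were grown 18 h at 35 °C with stirring in 50 mL Sabouraud broth, with drug added before incubation. Cells were pelleted and saponified in ethanolic KOH at 80 °C for 60 min, and sterols extracted with hexane. Analysis by GC-MS (EI 70 eV, splitless injection at 250 °C, helium carrier); sterols identified by fragmentation pattern.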

[7] = system: Candida albicans; assay: Inhibition of sterol biosynthesis in Candida albicans CAAL93 assessed as 14alpha-methylfecosterol level at 10 ng/ml after 18 hrs by GC-MS analysis relative to control; type: functional; design: scale not given: the % may be the effect or the level left; method in brief: as §2
[8] = system: Candida albicans; assay: Inhibition of sterol biosynthesis in Candida albicans CAAL93 assessed as ergostadienol level at 10 ng/ml after 18 hrs by GC-MS analysis (reference value: 1.6%); type: functional; design: scale not given: the % may be the effect or the level left; method in brief: as §2
[9] = system: Candida albicans; assay: Inhibition of sterol biosynthesis in Candida albicans CAAL93 assessed as lanosterol level at 10 ng/ml after 18 hrs by GC-MS analysis (reference value: 1.6%); type: functional; design: scale not given: the % may be the effect or the level left; method in brief: as §2
[10] = system: Candida albicans; assay: Inhibition of sterol biosynthesis in Candida albicans CAAL93 assessed as eburicol level at 10 ng/ml after 18 hrs by GC-MS analysis relative to control; type: functional; design: scale not given: the % may be the effect or the level left; method in brief: as §2
[11] = system: Candida albicans; assay: Inhibition of sterol biosynthesis in Candida albicans CAAL93 assessed as other sterols level at 10 ng/ml after 18 hrs by GC-MS analysis (Rvb < 1%); type: functional; design: scale not given: the % may be the effect or the level left; method in brief: as §2
[12] = system: Candida albicans; assay: Inhibition of sterol biosynthesis in Candida albicans CAAL93 assessed as zymosterol level at 1 ng/ml after 18 hrs by GC-MS analysis (reference value: 1.6%); type: functional; design: scale not given: the % may be the effect or the level left
[13] = system: Candida albicans; assay: Inhibition of sterol biosynthesis in Candida albicans CAAL93 assessed as ergosterol level at 1 ng/ml after 18 hrs by GC-MS analysis (reference value: 89.7%); type: functional; design: scale not given: the % may be the effect or the level left
[14] = system: Candida albicans; assay: Inhibition of sterol biosynthesis in Candida albicans CAAL93 assessed as fecosterol level at 1 ng/ml after 18 hrs by GC-MS analysis relative to control; type: functional; design: scale not given: the % may be the effect or the level left
[15] = system: Candida albicans; assay: Inhibition of sterol biosynthesis in Candida albicans CAAL93 assessed as ergostadienol level at 1 ng/ml after 18 hrs by GC-MS analysis (reference value: 1.6%); type: functional; design: scale not given: the % may be the effect or the level left
[16] = system: Candida albicans; assay: Inhibition of sterol biosynthesis in Candida albicans CAAL93 assessed as episterol level at 1 ng/ml after 18 hrs by GC-MS analysis (reference value: 2%); type: functional; design: scale not given: the % may be the effect or the level left
[17] = system: Candida albicans; assay: Inhibition of sterol biosynthesis in Candida albicans CAAL93 assessed as lanosterol level at 1 ng/ml after 18 hrs by GC-MS analysis (reference value: 1.6%); type: functional; design: scale not given: the % may be the effect or the level left
[18] = system: Candida albicans; assay: Inhibition of sterol biosynthesis in Candida albicans CAAL93 assessed as eburicol level at 1 ng/ml after 18 hrs by GC-MS analysis relative to control; type: functional; design: scale not given: the % may be the effect or the level left
[19] = system: Candida albicans; assay: Inhibition of sterol biosynthesis in Candida albicans CAAL93 assessed as other sterols level at 1 ng/ml after 18 hrs by GC-MS analysis (Rvb < 1%); type: functional; design: scale not given: the % may be the effect or the level left
[20] = system: Candida albicans; assay: Inhibition of ergosterol biosynthesis in Candida albicans CAAL93 at 1 ng/ml after 18 hrs by GC-MS analysis relative to control; type: functional
[21] = system: Candida albicans; assay: Inhibition of ergosterol biosynthesis in Candida albicans CAAL93 at 10 ng/ml after 18 hrs by GC-MS analysis relative to control; type: functional
[22] = system: Candida albicans; assay: Inhibition of ergosterol biosynthesis in Candida albicans CAAL93 after 18 hrs by GC-MS analysis; type: functional; details: dose 1-10 ng/ml
[23] = Toxicity in CRL:WI rat assessed as mortality at 300 mg/kg, po up to 14 days; type: organism-based; details: in vivo, 336 h, time <=14 day
Method in brief: (§3)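 Acute oral toxicity in rats: single gavage dose of 300 mg/kg bw (two groups). Behaviour, body weight change, toxicity signs and mortality were recorded at 30 min, 1, 2, 4 and 6 h after dosing, then daily for 14 days.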

[24] = Toxicity in CRL:WI rat assessed as hunched back at 300 mg/kg, po up to 14 days; type: organism-based; details: in vivo, 336 h, time <=14 day; method in brief: as §3
[25] = Toxicity in CRL:WI rat assessed as behavioral changes at 300 mg/kg, po up to 14 days; type: organism-based; details: in vivo, 336 h, time <=14 day; method in brief: as §3
[26] = Toxicity in CRL:WI rat assessed as weight gain at 300 mg/kg, po up to 14 days; type: organism-based; details: in vivo, 336 h, time <=14 day; method in brief: as §3
[27] = system: Candida albicans; assay: Antifungal activity against Candida albicans CAAL93 infected in Swiss mouse assessed as survival at 10 mg/kg, po after 14 days relative to control; type: functional; details: 336 h, time 14 day
Method in brief: (§4)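 Swiss mice (~25 g) immunosuppressed with prednisolone 30 mg/kg s.c. one day before challenge; day 0 i.v. infection with C. albicans blastoconidia (5.10⁶ yeast/mL, 100 µL). Oral dosing 1 h post-infection, once daily for 5 days, 10 mg/kg (CAAL93) or 15 mg/kg (DSY292), vehicle 40% DMSO/25% Tween80/35% olive oil. Mice given 50% grapefruit juice ad libitum. Survival followed 14 days (log-rank Mantel-Cox).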

[28] = system: Candida albicans; assay: Antifungal activity against Candida albicans CAAL93 infected in Swiss mouse assessed as reduction in kidney fungal burden at 10 mg/kg, po after 14 days; type: functional, organism-based; details: time 14.0 day
[29] = system: Candida albicans; assay: Antifungal activity against Candida albicans DSY292 harboring Erg1l G464S/R467K/Y132 mutant infected in Swiss mouse assessed as survival at 15 mg/kg, po after 10 days; type: functional, organism-based; details: time 10.0 day; method in brief: as §4
[30] = system: Candida albicans; assay: Antifungal activity against Candida albicans DSY292 harboring Erg1l G464S/R467K/Y132 infected in Swiss mouse assessed as reduction in kidney fungal burden at 10 mg/kg, po after 14 days; type: functional, organism-based; details: time 14.0 day
[31] = system: Pichia kudriavzevii (Candida krusei); assay: Antifungal activity against fluconazole-resistant Candida krusei CAKR7 assessed as reduction in microbial growth after 24 hrs by resazurin staining based spectrofluorometric method; details: CAKR7, 24 h
[32] = system: Pichia kudriavzevii (Candida krusei); assay: Antifungal activity against fluconazole-resistant Candida krusei CAKR8 assessed as reduction in microbial growth after 24 hrs by resazurin staining based spectrofluorometric method; details: CAKR8, 24 h

COc1ccc(-c2cc3cnn([C@H](C)[C@](O)(Cn4cncn4)c4ccc(F)cc4F)c(=O)n3c2)cc1
MIC [1]: 0.0625 µg/mL
MIC [2]: 0.094 µg/mL
MIC [3]: 0.19 µg/mL
MIC [4]: > 16 µg/mL
MIC [5]: 3 µg/mL
Activity [6]: 42%
Activity [7]: 3.6%
Activity [8]: 1.1%
Activity [9]: 25.2%
Activity [10]: 23.1%
Activity [11]: 5%
Activity [12]: 3.3%
Activity [13]: 61%
Activity [14]: 3.2%
Activity [15]: 3.7%
Activity [16]: 11%
Activity [17]: 7.7%
Activity [18]: 1.8%
Activity [19]: 8.3%
inhibition [20]: 32%
inhibition [21]: 53%
inhibition [22]: Dose-dependent effect
Activity [23]: Non-Toxic
Activity [24]: Toxic
Activity [25]: Toxic
Activity [26]: Non-Toxic
survival at 10 mg/kg [27]: 100%
Activity [28]: Active
Survival [29]: Active
Activity [30]: Active
MIC [31]: 0.062 µg/mL
MIC [32]: 0.081 µg/mL
